Here are results for 20 molecules from ChEMBL document CHEMBL2375279, “Synthesis and biological evaluation of helioxanthin analogues” (Bioorg Med Chem, 2013).

pEC50: −log10 of the molar value. Calls of active or inactive are those of the source. The rule behind the calls is not given here. Bounds are passed on as bounds.

The first data set relates to Hepatitis B virus. Briefly: Antiviral activity against Hepatitis B virus infected in human 1.3ES2 cells assessed as reduction of HBeAg mRNA and pregenomic RNA level after 48 hrs by Northern blot analysis. The data set is classed as functional, organism-based.
Details: not given
In a few lines: (§1)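 1.3ES2 cells were grown to confluence in DMEM with 10% FCS, then switched to serum-free DMEM containing compound (0, 1.0 or 5.0 µM) for 48 h. Total RNA was extracted by phenol/guanidinium isothiocyanate, denatured in 2.2 M formaldehyde and run on a 1.2% agarose formaldehyde gel. It was blotted to nylon and probed with a 32P full-length HBV probe. The 3.5 kb and 2.4/2.1 kb bands were normalized to GAPDH.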
Regarding `COc1ccc(-c2c3c(cc4ccc5c(c24)OCO5)C(=O)OC3)cc1OC(C)=O`, the Activity entry is “Dose-dependent effect”.

The next data set relates to Hepatitis B virus. Briefly: Antiviral activity against Hepatitis B virus infected in human 1.3ES2 cells assessed as inhibition of viral DNA replication at 5 uM after 72 hrs by RT-PCR analysis. It counts as functional, organism-based.
Details: not given
The method, boiled down:
(§2)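 1.3ES2 cells (HepG2 clone stably carrying a 1.3-fold HBV ayw genome) were seeded in 100 mm dishes, then exposed to compound (0, 1.0 or 5.0 µM) in serum-free DMEM for 72 h. Virion-associated HBV DNA in the medium was quantified by real-time PCR against a plasmid standard curve (10^3–10^7 copies), with 45 cycles of 95 °C 12 s and 54 °C 20 s. Mean ± S.D., n = 3.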
As for `COc1cc(-c2c3c(cc4ccc5c(c24)OCO5)C(=O)OC3)ccc1OC(C)=O`, the inhibition result was “inactive”.

Test system in a further data set: not listed separately
Briefly: Cytotoxicity against human HepA2 cells after 2 days by MTT assay. The data set is classed as cell-based.
Details: not given
The method, boiled down: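 HepA2 cells were seeded in DMEM with 10% FCS, attached for 24 h, washed with PBS pH 7.0, and then exposed to various compound concentrations in serum-free DMEM for 48 h. Viable cell number in each well was then determined by MTT assay.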
In the case of `CCCCCC(=O)OCc1cc2ccc3c(c2c(-c2ccc(O)c(OC)c2)c1COC(=O)CCCCC)OCO3`, the CC50 at 48 h was > 12.5 µM.
The same measure, in the same setting: the figure for `CCCCCOC(=O)CN1Cc2c(cc3ccc4c(c3c2-c2ccc3c(c2)OCO3)OCO4)C1=O` is 3.05 µM.
On the same count and under the same terms, for `COc1cc(-c2c3c(cc4ccc5c(c24)OCO5)C(=O)OC3)ccc1OC(C)=O` the value was > 12.5 µM; for `COc1cc(-c2c(CO)c(CO)cc3ccc4c(c23)OCO4)ccc1O`, > 12.5 µM.
On to `CC(=O)OCc1cc2ccc3c(c2c(-c2ccc4c(c2)OCO4)c1CO)OCO3`, for which the half-maximal cytotoxic concentration (CC50) at 48 h was > 12.5 µM.
The same measure, in the same setting: for `O=C(O)CN1Cc2c(cc3ccc4c(c3c2-c2ccc3c(c2)OCO3)OCO4)C1=O` the value was > 12.5 µM.
Same read-out and setting: for `COc1cc(-c2c(CO)c(COC(C)=O)cc3ccc4c(c23)OCO4)ccc1O` the value was > 12.5 µM; for `COc1cc(-c2c3c(cc4ccc5c(c24)OCO5)C(=O)OC3)ccc1O`, > 12.5 µM.
Still for that read-out and setting: the figure for `COc1ccc(-c2c(COC(C)=O)c(COC(C)=O)cc3ccc4c(c23)OCO4)cc1OC(C)=O` is > 12.5 µM; for `CC(=O)OCc1cc2ccc3c(c2c(-c2ccc(OC(C)=O)c(OC(C)=O)c2)c1COC(C)=O)OCO3` it is > 12.5 µM; for `CCCCCC(=O)OCc1cc2ccc3c(c2c(-c2ccc4c(c2)OCO4)c1CO)OCO3` it is > 12.5 µM.
Take `COc1cc(-c2c3c(cc4ccc5c(c24)OCO5)COC3=O)ccc1O`: the CC50 at 48 h is > 12.5 µM.
Same read-out and setting: for `CCCCCC(=O)OCc1cc2ccc3c(c2c(-c2ccc(OC)c(OC)c2)c1CO)OCO3` the value was > 12.5 µM.
On the same count and under the same terms, the figure for `COc1ccc(-c2c3c(cc4ccc5c(c24)OCO5)COC3=O)cc1O` is > 12.5 µM.
On the same count and under the same terms, the figure for `N#CCCCCCCCCOc1ccc(-c2c3c(cc4ccc5c(c24)OCO5)C(=O)OC3)cc1O` is > 12.5 µM.
Regarding `O=C1OCc2cc3ccc4c(c3c(-c3ccc(O)c(O)c3)c21)OCO4`, the CC50 at 48 h was > 12.5 µM.
Still for that read-out and setting: the figure for `COc1ccc(-c2c3c(cc4ccc5c(c24)OCO5)C(=O)OC3)cc1OC(C)=O` is > 12.5 µM; for `CC(=O)OCc1cc2ccc3c(c2c(-c2ccc(O)c(OC(C)=O)c2)c1COC(C)=O)OCO3` it is > 12.5 µM.
The same measure, in the same setting: for `COc1ccc(-c2c(CO)c(COC(C)=O)cc3ccc4c(c23)OCO4)cc1OC` the value was > 12.5 µM; for `CC(=O)Oc1cc(-c2c3c(cc4ccc5c(c24)OCO5)C(=O)OC3)ccc1OCCCCCCCCC#N`, > 12.5 µM.

In another data set the test system is Hepatitis B virus. Briefly: Antiviral activity against Hepatitis B virus infected in human 1.3ES2 cells assessed as inhibition of viral DNA replication after 72 hrs by RT-PCR analysis. The data set is classed as functional, organism-based.
Details: not given
In a few lines: as §2
With `COc1ccc(-c2c3c(cc4ccc5c(c24)OCO5)C(=O)OC3)cc1OC(C)=O`, the inhibition result is “Dose-dependent effect”.

A further data set relates to Hepatitis B virus. Briefly: Antiviral activity against Hepatitis B virus infected in human 1.3ES2 cells assessed as reduction of middle/major HBsAg mRNA level after 48 hrs by Northern blot analysis. It counts as functional, organism-based.
Details: not given
The method, boiled down:
as §1
For the molecule `COc1ccc(-c2c3c(cc4ccc5c(c24)OCO5)C(=O)OC3)cc1OC(C)=O`, the Activity result is “Dose-dependent effect”.

A further data set deals with Hepatitis B virus. Briefly: Antiviral activity against Hepatitis B virus infected in human 1.3ES2 cells assessed as reduction of large HBsAg mRNA level after 48 hrs by Northern blot analysis. The data set is classed as functional, organism-based.
Details: not given
In a few lines: as §1
Take `COc1ccc(-c2c3c(cc4ccc5c(c24)OCO5)C(=O)OC3)cc1OC(C)=O`: the Activity result is “Dose-dependent effect”.

The test system of another data set is Hepatitis B virus. Briefly: Antiviral activity against Hepatitis B virus infected in human HepA2 cells assessed as inhibition of viral surface antigen production after 2 days by enzyme immunoassay. It counts as functional, organism-based.
Details: not given
In a few lines:
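HepA2 cells (HepG2 transfected with two tandem HBV genome repeats, secreting HBsAg) were seeded at 3 × 10^4 per well (96-well) or 1 × 10^5 per well (24-well) in DMEM with 10% FCS for 24 h. They were washed twice with PBS pH 7.0 and treated with graded concentrations in serum-free DMEM for 48 h. Medium HBsAg was measured by enzyme immunoassay. EC50 is the concentration giving 50% of untreated HBsAg. Mean ± S.D., n = 3.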
With `COc1ccc(-c2c3c(cc4ccc5c(c24)OCO5)C(=O)OC3)cc1OC(C)=O`, the inhibition result was “Dose-dependent effect”.

Still in this data set, the particulars now being: HepA2, 48 h.
Regarding `CCCCCC(=O)OCc1cc2ccc3c(c2c(-c2ccc(O)c(OC)c2)c1COC(=O)CCCCC)OCO3`, the pEC50 was < 4.90.
On the same count and under the same terms, the figure for `CCCCCOC(=O)CN1Cc2c(cc3ccc4c(c3c2-c2ccc3c(c2)OCO3)OCO4)C1=O` is < 4.90; for `COc1cc(-c2c3c(cc4ccc5c(c24)OCO5)C(=O)OC3)ccc1OC(C)=O` it is < 5.22.
For `COc1cc(-c2c(CO)c(CO)cc3ccc4c(c23)OCO4)ccc1O`, the pEC50 is 5.56.
The same measure, in the same setting: the figure for `O=C(O)CN1Cc2c(cc3ccc4c(c3c2-c2ccc3c(c2)OCO3)OCO4)C1=O` is < 5.22.
The same measure, in the same setting: the figure for `COc1cc(-c2c(CO)c(COC(C)=O)cc3ccc4c(c23)OCO4)ccc1O` is < 4.90; for `COc1ccc(-c2c(COC(C)=O)c(COC(C)=O)cc3ccc4c(c23)OCO4)cc1OC(C)=O` it is 6.19; for `CC(=O)OCc1cc2ccc3c(c2c(-c2ccc(OC(C)=O)c(OC(C)=O)c2)c1COC(C)=O)OCO3` it is < 4.90.
On the same count and under the same terms, for `CCCCCC(=O)OCc1cc2ccc3c(c2c(-c2ccc4c(c2)OCO4)c1CO)OCO3` the value was 5.72; for `COc1cc(-c2c3c(cc4ccc5c(c24)OCO5)COC3=O)ccc1O`, 5.40; for `CCCCCC(=O)OCc1cc2ccc3c(c2c(-c2ccc(OC)c(OC)c2)c1CO)OCO3`, < 4.90.
In the case of `COc1ccc(-c2c3c(cc4ccc5c(c24)OCO5)COC3=O)cc1O`, the pEC50 was 5.76.
Still for that read-out and setting: the figure for `N#CCCCCCCCCOc1ccc(-c2c3c(cc4ccc5c(c24)OCO5)C(=O)OC3)cc1O` is < 4.90.
The same measure, in the same setting: the figure for `O=C1OCc2cc3ccc4c(c3c(-c3ccc(O)c(O)c3)c21)OCO4` is 5.47; for `COc1ccc(-c2c3c(cc4ccc5c(c24)OCO5)C(=O)OC3)cc1OC(C)=O` it is 7.22.
As for `CC(=O)OCc1cc2ccc3c(c2c(-c2ccc(O)c(OC(C)=O)c2)c1COC(C)=O)OCO3`, the negative logarithm of the EC50 (pEC50) was < 4.90.
On the same count and under the same terms, for `COc1ccc(-c2c(CO)c(COC(C)=O)cc3ccc4c(c23)OCO4)cc1OC` the value was 5.43; for `CC(=O)Oc1cc(-c2c3c(cc4ccc5c(c24)OCO5)C(=O)OC3)ccc1OCCCCCCCCC#N`, < 4.90.

The test system of a further data set is Hepatitis B virus. As to the kind of experiment: Antiviral activity against Hepatitis B virus infected in human 1.3ES2 cells assessed as reduction of viral RNA level at 5 uM after 48 hrs by Northern blot analysis. The data set is classed as functional, organism-based.
Details: not given
The method, boiled down: as §1
Take `COc1cc(-c2c3c(cc4ccc5c(c24)OCO5)C(=O)OC3)ccc1OC(C)=O`: the outcome was inactive.

The next data set relates to Hepatitis B virus. Briefly: Antiviral activity against Hepatitis B virus infected in human HepA2 cells assessed as inhibition of viral core promoter activity after 24 hrs by luciferase reporter gene assay.
Details: not given
For `COc1ccc(-c2c3c(cc4ccc5c(c24)OCO5)C(=O)OC3)cc1OC(C)=O`, the inhibition entry was “Dose-dependent effect”.

A further data set deals with Hepatitis B virus. As to the kind of experiment: Antiviral activity against Hepatitis B virus infected in human HepA2 cells assessed as inhibition of viral core promoter activity at 0.03 uM after 24 hrs by luciferase reporter gene assay. The note with it: HepA2, 24 h.
In the case of `COc1ccc(-c2c3c(cc4ccc5c(c24)OCO5)C(=O)OC3)cc1OC(C)=O`, the inhibition at 0.03 µM amounted to 40%.
